Measurements reported in ChEMBL document CHEMBL1153097, “Synthesis and biological evaluation of a novel series of pyrazole chalcones as anti-inflammatory, antioxidant and antimicrobial agents” (Bioorg Med Chem, 2009).
Active and inactive are the calls of the source. No cut-off for these calls is given here.

Columns and labels:
[1] = test system: Radical scavenging activity; assay: Antioxidant activity assessed as DPPH radical scavenging activity; type: functional; parameters: concentration or dose not given beside the values
[2] = test system: Trichoderma viride; assay: Antimicrobial activity against Trichoderma viride MTCC 167 at 250 ug/ml after 48 hrs by agar diffusion method; type: functional; conditions: MTCC 167, 48 h, read-out: IZ
Method in brief: (§1)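 Agar diffusion on Sabouraud's dextrose agar. Plates were spread with 0.1 mL of fungal spore suspension in sterile distilled water, adjusted to 10⁶ cfu/mL. Duplicate plates were incubated 48 h at 28 °C, and the zone of inhibition was measured in mm.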

[3] = test system: THP-1; assay: Cytotoxicity against human THP1 cells assessed as CCK8 […] at 10 uM after 24 hrs […]; type: cell-based; conditions: thp-1, 24 h
Method in brief: (§2)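 Cytotoxicity was read with CCK-8 in the same wells as the cytokine assay. PMA-differentiated THP-1 cells were exposed to compound in 0.5% DMSO for 30 min at 37 °C, then stimulated with LPS and incubated further at 37 °C.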

[4] = test system: Staphylococcus aureus; assay: Antimicrobial activity against Staphylococcus aureus MTCC 96 at 100 ug/ml after 24 hrs by agar diffusion method; type: functional; conditions: MTCC 96, 24 h, read-out: IZ
Method in brief: (§3)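 Agar diffusion on Mueller Hinton agar. Plates were seeded with 0.1 mL of bacterial suspension at 10⁵ cfu/mL in 0.85% sterile saline. Duplicate plates were incubated 24 h at 37 °C, and the zone of inhibition was measured in mm.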

[5] = test system: THP-1; assay: Antiinflammatory activity in human THP1 cells assessed as inhibition of LPS-induced TNFalpha release at 10 uM after 24 hrs by ELISA; type: functional; conditions: THP-1, 24 h
Method in brief: (§4)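 PMA-differentiated THP-1 cells in RPMI 1640 with 10% FBS, penicillin and streptomycin. Test compound in 0.5% DMSO added 30 min at 37 °C before E. coli 0127:B8 LPS, then further incubation at 37 °C. Supernatant TNF-α and IL-6 measured by ELISA. Percent inhibition calculated against control.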

[6] = test system: Aspergillus niger; assay: Antimicrobial activity against Aspergillus niger MTCC 1781 at 250 ug/ml after 48 hrs by agar diffusion method; type: functional; conditions: MTCC 1781, 48 h, read-out: IZ; method in brief: as §1
[7] = test system: THP-1; assay: Antiinflammatory activity in human THP1 cells assessed as inhibition of LPS-induced IL6 release at 10 uM after 24 hrs by ELISA; type: functional; conditions: THP-1, 24 h; method in brief: as §4
[8] = test system: Klebsiella pneumoniae; assay: Antimicrobial activity against Klebsiella pneumoniae NCIM 2957 at 100 ug/ml after 24 hrs by agar diffusion method; type: functional; conditions: for zone of inhibition at 100 µg/mL: NCIM 2957, 24 h, read-out: IZ; method in brief: as §3
[9] = test system: Aspergillus flavus; assay: Antimicrobial activity against Aspergillus flavus MTCC 2501 at 250 ug/ml after 48 hrs by agar diffusion method; type: functional; conditions: MTCC 2501, 48 h, read-out: IZ; method in brief: as §1
[10] = test system: Escherichia coli; assay: Antimicrobial activity against Escherichia coli MTCC 1650 at 100 ug/ml after 24 hrs by agar diffusion method; type: functional; conditions: MTCC 1650, 24 h, read-out: IZ; method in brief: as §3
[11] = test system: Bacillus subtilis; assay: Antimicrobial activity against Bacillus subtilis MTCC 1789 at 100 ug/ml after 24 hrs by agar diffusion method; type: functional; conditions: MTCC 1789, 24 h, read-out: IZ; method in brief: as §3
[12] = test system: Proteus vulgaris; assay: Antimicrobial activity against Proteus vulgaris MTCC 1771 at 10 ug/ml after 24 hrs by agar diffusion method; type: functional; conditions: MTCC 1771, 24 h, read-out: IZ; method in brief: as §3
[13] = test system: Klebsiella pneumoniae; assay: Antimicrobial activity against Klebsiella pneumoniae NCIM 2957 at 10 ug/ml after 24 hrs by agar diffusion method; type: functional; conditions: NCIM 2957, 24 h, read-out: IZ; method in brief: as §3
[14] = test system: Staphylococcus aureus; assay: Antimicrobial activity against Staphylococcus aureus MTCC 96 at 10 ug/ml after 24 hrs by agar diffusion method; type: functional; conditions: MTCC 96, 24 h, read-out: IZ
Method in brief: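 Mueller Hinton agar seeded with 0.1 mL of bacterial suspension in sterile 0.85% saline at 10⁵ cfu/mL. Duplicate plates incubated 24 h at 37 ± 0.5 °C. Activity read as zone of inhibition in mm.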

[15] = test system: Trichoderma viride; assay: Antimicrobial activity against Trichoderma viride MTCC 167 at 30 ug/ml after 48 hrs by agar diffusion method; type: functional, organism-based
Method in brief: (§5)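 Fungal spore suspensions in sterile distilled water adjusted to 10⁶ cfu/mL; 0.1 mL spread on Sabouraud's dextrose agar plates. Duplicate plates incubated 48 h at 28 ± 0.2 °C. Activity read as zone of inhibition in mm.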

[16] = test system: Aspergillus flavus; assay: Antimicrobial activity against Aspergillus flavus MTCC 2501 at 30 ug/ml after 48 hrs by agar diffusion method; type: functional, organism-based; method in brief: as §5
[17] = test system: Aspergillus niger; assay: Antimicrobial activity against Aspergillus niger MTCC 1781 at 30 ug/ml after 48 hrs by agar diffusion method; type: functional, organism-based; method in brief: as §5
[18] = test system: Proteus vulgaris; assay: Antimicrobial activity against Proteus vulgaris MTCC 1771 at 100 ug/ml after 24 hrs by agar diffusion method; type: functional; conditions: MTCC 1771, 24 h, read-out: IZ; method in brief: as §3
[19] = test system: THP-1; assay: Antiinflammatory activity in human THP1 cells assessed as inhibition of LPS-induced TNFalpha release at 1 uM/mL after 24 hrs by ELISA; type: functional; conditions: THP-1, 24 h; method in brief: as §4
[20] = test system: THP-1; assay: Antiinflammatory activity in human THP1 cells assessed as inhibition of LPS-induced IL6 release at 1 uM/mL after 24 hrs by ELISA; type: functional; conditions: THP-1, 24 h; method in brief: as §4
[21] = Cytotoxicity against human THP1 cells assessed as CCK8 […] at 1 uM/mL after 24 hrs […]; type: cell-based; conditions: THP-1 cells; method in brief: as §2

| Molecule | Activity [1] [%] | zone of inhibition at 250 µg/mL [2] [mm] | Activity [3] [%] | zone of inhibition at 100 µg/mL [4] [mm] | inhibition at 10 µM [5] [%] | zone of inhibition at 250 µg/mL [6] [mm] | inhibition at 10 µM [7] [%] | zone of inhibition at 250 µg/mL [9] [mm] | zone of inhibition at 100 µg/mL [10] [mm] | zone of inhibition at 100 µg/mL [11] [mm] | other results |
| --- | --- | --- | --- | --- | --- | --- | --- | --- | --- | --- | --- |
| COc1ccc(O)c(C(C)(C)C)c1.COc1ccc(O)cc1C(C)(C)C | 66.8 |  |  |  |  |  |  |  |  |  |  |
| COc1ccc(C(=O)/C=C/c2cn(-c3ccccc3)nc2-c2ccc(OC)cc2OC)c(OC)c1 | 30.3 | 14 | 2.5107 | 7 | 0 | 12 | 37.9 | 13 | 10 | 6 | zone of inhibition at 100 µg/mL [8]: 8 mm |
| CN(C)[C@@H]1C(O)=C(C(N)=O)C(=O)[C@@]2(O)C(O)=C3C(=O)c4c(O)cccc4[C@@](C)(O)[C@H]3C[C@@H]12 [TETRACYCLINE] |  |  |  |  |  |  |  |  |  |  | zone of inhibition at 10 µg/mL [12]: 20 mm; zone of inhibition at 10 µg/mL [13]: 32 mm; zone of inhibition at 10 µg/mL [14]: 17 mm |
| COc1ccc(C(=O)/C=C/c2cn(-c3ccccc3)nc2-c2ccc(C)cc2)c(OC)c1 | 13.5 | 15 | 0 | 9 | 0 | 14 | 0 | 12 | 11 | 8 | zone of inhibition at 100 µg/mL [8]: 12 mm |
| NYSTATIN |  |  |  |  |  |  |  |  |  |  | inhibition zone (IZ) [15]: 12 mm; inhibition zone (IZ) [16]: 11 mm; inhibition zone (IZ) [17]: 11 mm |
| COc1ccc(C(=O)/C=C/c2cn(-c3ccccc3)nc2-c2ccc(Br)cc2)c(OC)c1 | 17.2 | 13 | 0 | 8 | 1.81 | 11 | 11.3 | 13 | 9 | 7 | zone of inhibition at 100 µg/mL [8]: 10 mm |
| COc1ccc(C(=O)/C=C/c2cn(-c3ccccc3)nc2-c2ccccc2Cl)c(OC)c1 | 13.8 | 12 | 0 | 8 | 0 | 11 | 14.5 | 9 | 12 | 7 |  |
| COc1ccc(C(=O)/C=C/c2cn(-c3ccccc3)nc2-c2ccc(Cl)cc2Cl)c(OC)c1 | 18.2 | 10 | 0 | 10 | 0 | 8 | 40.8 | 10 | 11 | 9 |  |
| COc1ccc(-c2nn(-c3ccccc3)cc2/C=C/C(=O)c2ccc(OC)cc2OC)cc1 | 34.6 | 16 | 0 | 11 | 0 | 15 | 38.2 | 14 | 8 | 10 | inhibition zone (IZ) [8]: Active; zone of inhibition at 100 µg/mL [18]: 7 mm |
| COc1ccc(C(=O)/C=C/c2cn(-c3ccccc3)nc2-c2ccccc2)c(OC)c1 | 31.8 | 14 | 0 | 8 | 0 | 12 | 64.7 | 15 | 10 | 10 |  |
| COc1ccc(C(=O)/C=C/c2cn(-c3ccccc3)nc2-c2ccc(F)cc2)c(OC)c1 | 26.7 | 14 | 0 | 15 | 0 | 13 | 0 | 12 | 12 | 14 | zone of inhibition at 100 µg/mL [18]: 10 mm |
| COc1ccc(C(=O)/C=C/c2cn(-c3ccccc3)nc2-c2ccc(Cl)cc2)c(OC)c1 | 18.7 | 13 | 11.488 | 11 | 1.13 | 11 | 2.71 | 10 | 11 | 13 | zone of inhibition at 100 µg/mL [18]: 12 mm |
| C[C@@H]1C[C@H]2[C@@H]3CCC4=CC(=O)C=C[C@]4(C)[C@@]3(F)[C@@H](O)C[C@]2(C)[C@@]1(O)C(=O)CO [DEXAMETHASONE] |  |  |  |  |  |  |  |  |  |  | inhibition at 1 µM [19]: 69%; inhibition at 1 µM [20]: 90%; inhibition at 24 h, 1 µM [21]: 0% |
| COc1ccc(C(=O)/C=C/c2cn(-c3ccccc3)nc2-c2cccc(Cl)c2)c(OC)c1 | 29.7 | 11 | 0 | 6 | 0 | 9 | 67.5 | 10 | 9 | 8 | inhibition zone (IZ) [8]: Active; zone of inhibition at 100 µg/mL [18]: 8 mm |
